Experimental data published in ChEMBL document CHEMBL4033799, “Stable and Long-Lasting, Novel Bicyclic Peptide Plasma Kallikrein Inhibitors for the Treatment of Diabetic Macular Edema” (J Med Chem, 2018).
pKi: −log10 of the molar value.

Experiments:
Coagulation factor XI = Coagulation factor XI (Homo sapiens, UniProt P03951); assay: Inhibition of human factor 11a using fluorogenic peptide as substrate by fluorescence based assay
Summary of the method: (§1)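 Human serine proteases were assayed with substrates and conditions set by each supplier's recommendations. Peptides were first screened at 50 μM. Where inhibition was detected, Ki was determined from activity across peptide concentrations using a tight-binding rate equation.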

Kallikrein-1 = Kallikrein-1 (Homo sapiens, UniProt P06870); assay: Inhibition of recombinant human C-terminal His-tagged KLK1 (1 to 262 residues) expressed in HEK293 cells using fluorogenic PFR-AMC peptide as substrate by fluorescence based assay; summary of the method: as §1
Sequence of Kallikrein-1 (P06870 whole entry, the tested form may be a part): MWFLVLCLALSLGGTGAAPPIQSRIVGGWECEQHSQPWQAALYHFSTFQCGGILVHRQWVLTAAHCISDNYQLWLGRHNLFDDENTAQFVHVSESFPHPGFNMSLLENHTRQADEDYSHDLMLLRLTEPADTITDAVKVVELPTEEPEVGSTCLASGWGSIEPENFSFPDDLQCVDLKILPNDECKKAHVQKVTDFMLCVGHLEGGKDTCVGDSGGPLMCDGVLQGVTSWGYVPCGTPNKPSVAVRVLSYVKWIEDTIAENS

Coagulation factor XII = target: T1, Coagulation factor XII (Homo sapiens, UniProt P00748); assay: Inhibition of human factor 12a using fluorogenic peptide as substrate by fluorescence based assay; summary of the method: as §1
T1 sequence (P00748 whole entry): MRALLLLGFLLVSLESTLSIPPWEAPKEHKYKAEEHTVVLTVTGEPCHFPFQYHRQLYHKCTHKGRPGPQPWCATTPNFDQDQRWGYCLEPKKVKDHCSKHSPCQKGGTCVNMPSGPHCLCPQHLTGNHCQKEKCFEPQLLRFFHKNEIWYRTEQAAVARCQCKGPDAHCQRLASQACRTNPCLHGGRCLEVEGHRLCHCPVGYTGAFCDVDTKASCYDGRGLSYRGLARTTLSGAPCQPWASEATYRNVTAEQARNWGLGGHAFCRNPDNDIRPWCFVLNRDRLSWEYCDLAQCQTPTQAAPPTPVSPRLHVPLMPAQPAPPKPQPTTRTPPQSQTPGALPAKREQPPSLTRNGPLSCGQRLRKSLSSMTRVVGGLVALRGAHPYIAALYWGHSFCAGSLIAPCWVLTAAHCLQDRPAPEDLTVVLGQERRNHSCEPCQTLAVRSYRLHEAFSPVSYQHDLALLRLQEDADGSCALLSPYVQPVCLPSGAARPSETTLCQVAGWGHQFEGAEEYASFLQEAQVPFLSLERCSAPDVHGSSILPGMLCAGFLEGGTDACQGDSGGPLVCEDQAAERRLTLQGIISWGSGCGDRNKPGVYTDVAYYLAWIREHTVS

[1] = target: T2, Suppressor of tumorigenicity 14 protein (Homo sapiens, UniProt Q9Y5Y6); assay: Inhibition of recombinant human N-terminal 6His-tagged matriptase catalytic domain (596 to 855 residues) expressed in Escherichia coli using fluorogenic Boc-QAR-AMC peptide as substrate after 5 mins by fluorescence based assay
T2 sequence (Q9Y5Y6 whole entry): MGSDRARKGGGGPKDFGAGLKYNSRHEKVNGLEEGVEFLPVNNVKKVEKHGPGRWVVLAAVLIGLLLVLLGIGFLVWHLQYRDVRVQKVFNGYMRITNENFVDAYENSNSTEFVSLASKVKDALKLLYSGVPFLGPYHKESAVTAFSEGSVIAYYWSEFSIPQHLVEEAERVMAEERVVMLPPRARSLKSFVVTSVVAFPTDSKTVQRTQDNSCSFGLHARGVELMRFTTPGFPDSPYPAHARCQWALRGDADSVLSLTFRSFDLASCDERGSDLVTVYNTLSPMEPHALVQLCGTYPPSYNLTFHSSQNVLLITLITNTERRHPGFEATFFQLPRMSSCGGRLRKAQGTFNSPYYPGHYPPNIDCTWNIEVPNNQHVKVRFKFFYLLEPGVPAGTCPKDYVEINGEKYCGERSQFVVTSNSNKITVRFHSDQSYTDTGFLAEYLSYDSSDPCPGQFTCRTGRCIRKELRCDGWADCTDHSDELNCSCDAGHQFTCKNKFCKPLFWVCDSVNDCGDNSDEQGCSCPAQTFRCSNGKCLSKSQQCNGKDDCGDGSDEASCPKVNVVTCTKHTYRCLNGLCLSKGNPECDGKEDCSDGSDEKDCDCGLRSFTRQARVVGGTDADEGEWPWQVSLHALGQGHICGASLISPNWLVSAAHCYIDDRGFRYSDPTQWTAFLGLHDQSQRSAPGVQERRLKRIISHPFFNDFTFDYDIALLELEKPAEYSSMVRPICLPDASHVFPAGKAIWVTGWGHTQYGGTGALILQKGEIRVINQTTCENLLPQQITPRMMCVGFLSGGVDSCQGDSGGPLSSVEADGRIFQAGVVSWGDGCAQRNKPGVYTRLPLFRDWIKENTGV
Summary of the method: (§2)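 Panel of human serine proteases. Substrates and assay conditions followed each supplier's recommendations. Peptides were first screened at 50 μM. Where inhibition was detectable, hydrolytic activity was measured across a range of peptide concentrations. Ki was obtained by fitting to the tight-binding inhibitor rate equation.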

Kallikrein-13 = target: T3, Kallikrein-13 (Homo sapiens, UniProt Q9UKR3); assay: Inhibition of recombinant human C-terminal polyHis-tagged KLK13 (1 to 262 residues) expressed in HEK293 cells using fluorogenic Boc-VPR-AMC peptide as substrate by fluorescence based assay; summary of the method: as §2
T3 sequence (Q9UKR3 whole entry): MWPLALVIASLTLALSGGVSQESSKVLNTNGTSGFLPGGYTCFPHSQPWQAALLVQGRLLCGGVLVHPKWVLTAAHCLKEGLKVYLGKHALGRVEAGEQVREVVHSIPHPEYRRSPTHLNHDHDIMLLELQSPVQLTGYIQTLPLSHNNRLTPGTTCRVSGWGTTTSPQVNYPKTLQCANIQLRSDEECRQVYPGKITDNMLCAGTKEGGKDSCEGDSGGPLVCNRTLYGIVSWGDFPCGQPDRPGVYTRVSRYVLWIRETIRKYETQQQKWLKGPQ

Coagulation factor VII = target: T4, Coagulation factor VII (Homo sapiens, UniProt P08709); assay: Inhibition of human factor 7a using fluorogenic peptide as substrate by fluorescence based assay; summary of the method: as §1
T4 sequence (P08709 whole entry): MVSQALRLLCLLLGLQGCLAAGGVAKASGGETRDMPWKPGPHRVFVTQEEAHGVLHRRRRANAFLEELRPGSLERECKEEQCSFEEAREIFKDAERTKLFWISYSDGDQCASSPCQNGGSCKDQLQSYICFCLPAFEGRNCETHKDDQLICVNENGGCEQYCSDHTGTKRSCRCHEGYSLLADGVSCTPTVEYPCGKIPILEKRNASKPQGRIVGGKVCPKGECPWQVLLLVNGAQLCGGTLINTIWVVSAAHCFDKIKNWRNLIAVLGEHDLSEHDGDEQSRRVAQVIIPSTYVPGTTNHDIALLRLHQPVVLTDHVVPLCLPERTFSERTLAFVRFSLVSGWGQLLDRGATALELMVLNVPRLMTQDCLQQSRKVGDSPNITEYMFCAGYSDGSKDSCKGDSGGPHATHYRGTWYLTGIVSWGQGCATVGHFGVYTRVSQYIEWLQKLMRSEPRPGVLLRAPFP

Sequence of Coagulation factor XI (P03951 19-387 limits assumed): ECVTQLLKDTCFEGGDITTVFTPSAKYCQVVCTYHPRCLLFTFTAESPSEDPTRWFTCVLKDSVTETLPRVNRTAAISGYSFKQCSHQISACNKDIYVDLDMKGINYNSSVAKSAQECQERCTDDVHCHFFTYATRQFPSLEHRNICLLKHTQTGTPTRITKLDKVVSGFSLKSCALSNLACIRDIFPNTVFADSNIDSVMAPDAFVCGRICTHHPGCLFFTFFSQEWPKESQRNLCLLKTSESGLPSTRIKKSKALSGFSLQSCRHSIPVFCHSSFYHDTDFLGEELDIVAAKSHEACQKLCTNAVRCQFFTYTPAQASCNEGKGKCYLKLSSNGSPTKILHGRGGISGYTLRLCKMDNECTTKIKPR
Sequence of Coagulation factor XI (P03951 388-625 limits assumed): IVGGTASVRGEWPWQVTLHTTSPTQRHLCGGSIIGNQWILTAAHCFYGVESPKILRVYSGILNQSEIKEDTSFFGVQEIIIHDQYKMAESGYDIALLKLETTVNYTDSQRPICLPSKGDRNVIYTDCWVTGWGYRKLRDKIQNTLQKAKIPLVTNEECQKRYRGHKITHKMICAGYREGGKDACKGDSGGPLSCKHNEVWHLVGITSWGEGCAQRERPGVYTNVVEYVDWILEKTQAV

Row | pKi (Coagulation factor XI) | pKi (Kallikrein-1) | pKi (Coagulation factor XII) | pKi [1] | pKi (Kallikrein-13) | pKi (Coagulation factor VII) | pKi (Kallikrein-1; hek293) | pKi (Kallikrein-13; hek293) | Structure (SMILES)
1 | 6.30 | 4.30 | < 4.30 | 4.82 | 6.09 | < 4.30 |  |  | CC[C@H](C)[C@@H]1NC(=O)[C@H](CC(=O)O)NC(=O)[C@@H]2CCCN2C(=O)[C@H](Cc2ccc(O)cc2)NC(=O)[C@H](Cc2ccc(O)cc2)NC(=O)[C@H](C(C)C)NC(=O)[C@@H]2CSCc3cc(cc(c3)CSC[C@@H](C(=O)N[C@@H](C)C(=O)N(C)CC(=O)N(C)CC(=O)N(C)CC(=O)N[C@H](CCCNC(=N)N)C(=O)N[C@H](CCCNC(=N)N)C(=O)O)NC1=O)CSC[C@H](NC(C)=O)C(=O)N[C@@H](CO)C(=O)N[C@@H](Cc1ccccc1)C(=O)N1CCC1C(=O)N[C@@H](Cc1ccc(O)cc1)C(=O)N[C@@H](CCCCNC(=N)N)C(=O)N2 (stereo partly drawn)
2 | < 4.30 |  | < 4.30 | 4.30 |  | < 4.30 | < 4.30 | < 4.30 | CC(=O)N[C@H]1CSCc2cc3cc(c2)CSC[C@H](NC(=O)[C@H](CCCCNC(=N)N)NC(=O)[C@H](Cc2ccc(O)cc2)NC(=O)[C@@H]2CCN2C(=O)[C@H](Cc2ccccc2)NC(=O)[C@H](CO)NC1=O)C(=O)N[C@@H](C)CN[C@@H](Cc1cnc[nH]1)C(=O)N[C@@H](CCC(N)=O)C(=O)N[C@@H](CC(=O)O)C(=O)N[C@@H](CC(C)C)C(=O)N[C@H](C(=O)O)CSC3
3 | < 4.30 |  | < 4.30 | 4.40 |  | < 4.30 | < 4.30 | < 4.30 | CC(=O)N[C@H]1CSCc2cc3cc(c2)CSC[C@H](C(=O)N[C@@H](C)C(=O)N(C)CC(=O)N(C)CC(=O)N(C)CC(=O)N[C@H](CCCNC(=N)N)C(=O)N[C@H](CCCNC(=N)N)C(=O)O)NC(=O)[C@H](CC(C)C)NC(=O)[C@@H]2CCCN2C(=O)[C@H](C)NC(=O)[C@H](CC(=O)O)NC(=O)[C@H](Cc2c[nH]c4ccccc24)NC(=O)[C@@H]2CCCN2C(=O)[C@H](CSC3)NC(=O)[C@H](Cc2c[nH]c3ccccc23)NC(=O)[C@@H]2CCCN2C(=O)[C@H](CC(N)=O)NC(=O)[C@H](Cc2c[nH]c3ccccc23)NC(=O)[C@H]([C@@H](C)O)NC(=O)[C@H](CC(N)=O)NC1=O
